# Reference: ChEMBL document CHEMBL3244304, “Correlation of biological activity and high-pressure liquid chromatographic retention index for a series of propranolol, barbiturate, and anthranilic acid analogues” (J Med Chem, 1979)
# Key:
# [1] = Octanol-buffer partition coefficient, log P of the compound at pH 8.0 by ultraviolet spectroscopy; format: physicochemical
# How it was run: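 Drug distributed between an octanol phase and an aqueous buffer at pH 8.0, the same way as the pH 7.0 phosphate-buffer method. Drug in each phase quantified by ultraviolet spectroscopy, and the log of the octanol/buffer distribution ratio was reported.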
# [2] = Retention index of the compound by HPLC method; format: physicochemical
# [3] = Octanol-water partition coefficient, log P of nonionized form of compound; format: physicochemical
# Oryctolagus cuniculus = organism: Oryctolagus cuniculus; assay: Hypnotic activity in rabbit; format: functional
# How it was run: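 Rabbits; value expressed as negative log of the minimum effective dose (mol/kg).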
# [4] = Inhibition of Arbacia egg cell division; format: functional
# How it was run: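 Arbacia egg cell division; value expressed as negative log of the molar drug concentration needed to reduce cell division 50%.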
Compound,logD [1],Retention_index [2],logP [3],pMED (Oryctolagus cuniculus),pED50 [4]
O=C(O)c1ccccc1NS(=O)(=O)c1ccccc1,-0.46,530,,,
O=C(O)c1ccccc1NS(=O)(=O)c1ccc(F)cc1,0.03,565,,,
Cc1ccc(S(=O)(=O)Nc2ccccc2C(=O)O)cc1,0.05,606,,,
O=C(O)c1ccccc1NS(=O)(=O)c1ccc(Cl)cc1,0.54,656,,,
O=C(O)c1ccccc1NS(=O)(=O)c1ccc([N+](=O)[O-])cc1,-0.03,586,,,
O=C(O)c1ccccc1NS(=O)(=O)c1ccc(Br)cc1,0.83,678,,,
CCC1(CCC(C)C)C(=O)NC(=O)NC1=O [AMOBARBITAL],,681,1.95,,
C=CCC1(C(C)C)C(=O)NC(=O)NC1=O [APROBARBITAL],,552,1.15,3.6,
CCC1(CC)C(=O)NC(=O)NC1=O [BARBITAL],,423,0.65,3.09,
O=C1CC(=O)NC(=O)N1 [BARBITURIC ACID],,53,-1.35,,
CCC(C)C1(CC)C(=O)NC(=O)NC1=O (centres undefined) [BUTABARBITAL],,600,1.45,3.63,
C=CCC1(CC(C)C)C(=O)NC(=O)NC1=O [BUTALBITAL],,616,1.45,,
CCCCC1(CC)C(=O)NC(=O)NC1=O [BUTETHAL],,610,1.65,3.72,2.4
CCC1(C2=CCCCC2)C(=O)NC(=O)NC1=O [CYCLOBARBITAL],,604,1.86,,
CN1C(=O)NC(=O)C(C)(C2=CCCCC2)C1=O (centres undefined) [HEXOBARBITAL],,648,1.92,,
CCC1(CC)C(=O)NC(=O)N(C)C1=O [METHARBITAL],,532,1.21,,
C=CCC1(C(C)C#CCC)C(=O)N=C(O)N(C)C1=O (centres undefined) [METHOHEXITAL],,776,2.19,,
CCCC(C)C1(CC)C(=O)NC(=O)NC1=O (centres undefined) [PENTOBARBITAL],,686,1.95,,
CCC1(c2ccccc2)C(=O)NC(=O)NC1=O [PHENOBARBITAL],,523,,,
C=CCC1(C(C)CCC)C(=O)NC(=O)NC1=O (centres undefined) [SECOBARBITAL],,728,2.15,4.2,
C=CCC1(C(C)CCC)C(=O)N=C(S)NC1=O (centres undefined) [THIAMYLAL],,760,3.2,,
CCCC(C)C1(CC)C(=O)NC(=S)NC1=O (centres undefined) [THIOPENTAL],,732,3,,
